Measurements from ChEMBL document CHEMBL3865807, “Syntheses and photodynamic activity of some glucose-conjugated BODIPY dyes” (Eur J Med Chem, 2016).
The source made the active and inactive calls. The rule behind the calls is not given here.

Experiments:
[1] = Drug uptake in human L-132 cells assessed as mean fluorescence intensity at 2.5 uM after 4 hrs by flow cytometry (reference value: 4.6 +/- 1.2); type: ADME, cell-based; conditions: l132, 4 h
Bos taurus = species on record: Bos taurus; assay: Binding affinity to calf thymus duplex DNA assessed as decrease in intensities of maximum absorption at 50 uM by spectrophotometric titration analysis
A549 [2] = assay: Induction of apoptosis in human A549 cells assessed as pro-caspase 3 level at 2.5 uM preincubated for 1 hr followed by 0.77 mW/cm2 white light irradiation for 80 mins measured after 8 hrs by immunoblot analysis relative to control; type: functional
How it was run: (§1)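 Whole-cell extracts from A549 cells (1×10^6) treated with 0 or 2.5 µM compound, photo-exposed 80 min, lysed in Tris pH 7.4/NaCl/EDTA/Triton with protease inhibitors; 30 µg protein on 12% SDS-PAGE, nitrocellulose, milk block, caspase-3 antibody overnight 4 °C, HRP secondary, chemiluminescence; band ratio to normal control (=1) after loading-control normalisation.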

[3] = Toxicity in human A549 cells assessed as alteration in cell morphology at 100 nM measured up to 4 hrs in dark by confocal microscopy; type: cell-based; conditions: a549, 4 h, 0.1 µM
[4] = Induction of apoptosis in human A549 cells assessed as accumulation at subG1 phase up to 50 uM measured after 24 hrs under dark condition by propidium iodide staining based flow cytometry; type: cell-based; conditions: a549, 24 h
How it was run: (§2)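 Cells exposed 1 h to compound (5-50 µM; vehicle 0.1% DMSO), washed, then irradiated (0.77 mW/cm²) for 0, 30 or 80 min; after serum addition kept 24 h. PI/RNase A staining in hypotonic 0.1% citrate-0.1% Triton X-100, 30 min, 37 °C; sub-G1 peak by flow cytometry, debris gated out, ≥2×10^4 cells; five replicates, mean ± SEM.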

A549 [5] = assay: Induction of apoptosis in human A549 cells assessed as accumulation at subG1 phase at 5 to 50 uM preincubated for 1 hr followed by 0.77 mW/cm2 white light irradiation for 80 mins measured after 24 hrs by propidium iodide staining based flow cytometry relative to control; type: functional; how it was run: as §2
A549 [6] = assay: Induction of morphological changes in human A549 cells assessed as cells with blebbing membranes up to 2.5 uM preincubated for 1 hr followed by 0.77 mW/cm2 white light irradiation for 80 mins measured after 24 hrs by phase contrast microscopy; type: functional, cell-based
How it was run: (§3)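 A549 cells (1×10^5/well) on coverslips given vehicle (0.1% DMSO) or compound (0.625, 1.25, 2.5 µM) for 1 h, then irradiated 80 min (0.77 mW/cm²); kept 24 h in regular medium and examined unstained by phase-contrast microscopy (40× objective); representative fields imaged; experiments done three times.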

A549 [7] = assay: Induction of apoptosis in human A549 cells assessed as pro-caspase 3 level at 2.5 uM preincubated for 1 hr followed by 0.77 mW/cm2 white light irradiation for 80 mins measured after 4 hrs by immunoblot analysis relative to control; type: functional; how it was run: as §1
[8] = Photocytotoxicity against human L-132 cells at 50 uM using 0.77 mW/cm2 white light irradiation by MTT assay; type: toxicity, cell-based; conditions: l132, 50 µM
A549 [9] = assay: Induction of morphological changes in human A549 cells assessed as irregular disruptions in optical diffraction halo preincubated for 1 hr followed by 0.77 mW/cm2 white light irradiation for 80 mins measured after 24 hrs by phase contrast microscopy; type: functional, cell-based; how it was run: as §3
A549 [10] = assay: Induction of morphological changes in human A549 cells assessed as increase in floating cells without adhering ability up to 2.5 uM preincubated for 1 hr followed by 0.77 mW/cm2 white light irradiation for 80 mins measured after 24 hrs by phase contrast microscopy; type: functional, cell-based; how it was run: as §3
A549 [11] = assay: Induction of apoptosis in human A549 cells assessed as decrease in pro-caspase 3 level at 2.5 uM preincubated for 1 hr followed by in 0.77 mW/cm2 white light irradiation for 80 mins by immunoblot analysis; type: functional, cell-based; conditions: TDE = time-dependent effect; how it was run: as §1
A549 [12] = assay: Induction of morphological changes in human A549 cells assessed as changes in cell outline preincubated for 1 hr followed by 0.77 mW/cm2 white light irradiation for 80 mins measured after 24 hrs by phase contrast microscopy; type: functional, cell-based; how it was run: as §3
[13] = Drug uptake in human A549 cells assessed as mean fluorescence intensity at 2.5 uM after 8 hrs by flow cytometry (reference value: 5.4 +/- 1.5); type: ADME, cell-based; conditions: a549, 8 h
[14] = Drug uptake in human A549 cells assessed as mean fluorescence intensity at 2.5 uM after 4 hrs by flow cytometry (reference value: 5.4 +/- 1.5); type: ADME, cell-based; conditions: a549, 4 h
A549 [15] = assay: Induction of apoptosis in human A549 cells assessed as increase in caspase 3 activity at 2.5 uM preincubated for 1 hr followed by 0.77 mW/cm2 white light irradiation for 80 mins measured after 16 hrs by colorimetric method relative to control; type: functional
How it was run: (§4)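 A549 cells (1×10^6) given compound 2.5 µM for 1 h, then light 80 min; caspase activities measured at 16 h in whole-cell extracts with kits, colorimetric for caspase-3 and fluorimetric for caspase-8; untreated photo-exposed cells as control; five replicates, mean ± SEM.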

A549 [16] = assay: Photocytotoxicity against human A549 cells assessed as decrease in cell viability at 500 to 5000 nM preincubated for 1 hr followed by 0.77 mW/cm2 white light irradiation measured after 24 hrs by MTT assay; type: functional, cell-based; conditions: TDE = time-dependent effect
How it was run: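 A549 cells (1×10^4/well), plated overnight, given compound for 1 h in serum-free medium, washed twice with PBS, irradiated 0.5, 1, 2 or 4 h at 0.77 mW/cm² (37 °C, 5% CO₂), then 24 h in regular medium; MTT 0.5 mg/mL for 6 h, formazan dissolved in 0.01 N HCl/10% SDS, A550.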

[17] = Induction of apoptosis in human A549 cells assessed as caspase 3 activation at 2.5 uM preincubated measured after 24 hrs under dark condition by immunoblot analysis; type: cell-based; conditions: a549, 24 h
A549 [18] = assay: Induction of apoptosis in human A549 cells assessed as pro-caspase 3 level at 2.5 uM preincubated for 1 hr followed by 0.77 mW/cm2 white light irradiation for 80 mins measured after 16 hrs by immunoblot analysis relative to control; type: functional; how it was run: as §1
A549 [19] = assay: Induction of apoptosis in human A549 cells assessed as increase in caspase 8 activity at 2.5 uM preincubated for 1 hr followed by 0.77 mW/cm2 white light irradiation for 80 mins measured after 16 hrs by fluorimetric method relative to control; type: functional; how it was run: as §4
A549 [20] = assay: Induction of apoptosis in human A549 cells assessed as increase in caspase 9 activity at 2.5 uM preincubated for 1 hr followed by 0.77 mW/cm2 white light irradiation for 80 mins measured after 16 hrs in presence of caspase-9 inhibitor Z-LEHD-FMK by immunoblot analysis; type: functional, cell-based
[21] = Drug uptake in human A549 cells assessed as mean fluorescence intensity at 2.5 uM after 16 hrs by flow cytometry (reference value: 5.4 +/- 1.5); type: ADME, cell-based; conditions: a549, 16 h

Compound: CCC1=C(C)C2=C(C)c3c(C)c(CC)c(C)n3[B-](F)(F)[N+]2=C1/C=C/c1ccc(O[C@H]2O[C@H](CO)[C@@H](O)[C@H](O)[C@H]2O)cc1
- Flu intensity [1]: 56.8
- Activity (Bos taurus): Active
- fold change (FC) (A549 [2]): 0.8
- Activity [3]: Non-Toxic
- Activity [4]: Non-Toxic
- fold change (FC) (A549 [5]): 5 - 6
- Activity (A549 [6]): Active
- fold change (FC) (A549 [7]): 0.8
- Activity [8]: 5 to 7%
- Activity (A549 [9]): Dose-dependent effect
- Activity (A549 [10]): Active
- Activity (A549 [11]): Tde
- Activity (A549 [12]): Dose-dependent effect
- Flu intensity [13]: 49.4 to 58.4
- Flu intensity [14]: 66.2 to 68.9
- fold change (FC) (A549 [15]): 2.9
- Activity (A549 [16]): Tde
- Activity [17]: Non-Toxic
- fold change (FC) (A549 [18]): 0.6
- fold change (FC) (A549 [19]): 6.2
- Activity (A549 [20]): Active
- Flu intensity [21]: 41.6 to 52.5
